Test results as given in ChEMBL document CHEMBL4196106, “From Naproxen Repurposing to Naproxen Analogues and Their Antiviral Activity against Influenza A Virus” (J Med Chem, 2018).
pIC50, pKi: −log10 of the molar value. Calls of active or inactive are those of the source. The calls are words filed in the database; no cut-off is given here.

Tests used:
MDCK = assay: Inhibition of nucleoprotein/polymerase acidic protein (1 to 27 residues) interaction in Influenza A virus (A/WSN/1933 (H1N1)) infected in MDCK cells by Western blot analysis; format: cell-based
In short: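 MDCK cells were infected with A/WSN/33 at MOI 2 for 18 h and lysed in PBS with protease inhibitors and 0.5% NP40 by freezing; nucleic acids were not digested. Streptavidin beads loaded with 250 µM biotinylated PA(1-27) were incubated with the lysate 18 h at 4 °C, with or without compound. Bound NP was detected by anti-NP monoclonal western blot.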

Influenza A virus [1] = assay: Stabilization of Influenza A virus nucleoprotein assessed as melting temperature at 5 to 15 uM measured for 5 mins
In short: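 Recombinant NP, over 80% monomeric, was used at 5–15 µM with compound at a 1:1 ratio in 20 mM Tris pH 7.4, 50 mM NaCl. Mean size was followed by dynamic light scattering (10 scans over 5 min per point) while heating at 1 °C/min up to 70–80 °C. Tm was taken from the maximum of the first-derivative curve, and analyses were done in triplicate.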

[2] = Binding affinity to biotin labelled Influenza A virus nucleoprotein by surface plasmon resonance analysis
[3] = Cytotoxicity against MDCK cells assessed as reduction in cell viability after 48 hrs by trypan blue staining based method; set-up: species or system Canis lupus familiaris; conditions: dog
In short: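 MDCK cells, 3.2 x 10^5 per well, were grown 24 h and then exposed to serial compound dilutions under the same conditions as the MTT test. At 48 h, cells were washed, trypsinised and stained with Trypan blue, and viable and dead cells were counted by phase-contrast microscopy.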

Influenza A virus [4] = assay: Stabilization of Influenza A virus nucleoprotein assessed as melting temperature at 5 to 15 uM measured for 10 mins
[5] = Safety index, ratio of compound CC50 to naproxen CC50 for MDCK cells by MTT assay; format: ADME, cell-based, Canis lupus familiaris; conditions: dog
[6] = Selectivity index, ratio of CC50 for MDCK cells to IC50 for pandemic Influenza A virus (A/Netherlands/602/09(H1N1)) infected in MDCK cells at MOI of 10^-3 after 18 hrs; format: toxicity, cell-based; conditions: dog, read-out: Ratio CC50/IC50
Influenza A virus [7] = assay: Antiviral activity against pandemic Influenza A virus (A/Netherlands/602/09(H1N1)) infected in MDCK cells at MOI of 10^-3 assessed as decrease in viral load after 18 hrs by immunofluorescence analysis; format: functional, organism-based
Influenza A virus [8] = assay: Antiviral activity against Influenza A virus (A/WSN/1933(H1N1)) infected in MDCK cells at MOI of 2 assessed as decrease in viral load after 18 hrs by immunofluorescence analysis; format: functional, organism-based
In short: (§1)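 MDCK or A549 cells, 0.32 x 10^6 per well, were held 24 h serum-free to 80% confluence and then infected at MOI 2. Compound (0.1–500 µM) or vehicle was added right after virus adsorption. At 18 h, viral NP was read by immunofluorescence and corrected for cell number by DAPI. Runs were in triplicate, repeated at least twice, and IC50 came from a dose-response fit.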

[9] = Selectivity index, ratio of CC50 for MDCK cells to IC50 for Influenza A virus (A/WSN/1933(H1N1)) infected in MDCK cells at MOI of 10^-3 after 48 hrs; format: toxicity, cell-based; conditions: dog, read-out: Ratio CC50/IC50
A549 = assay: Downregulation of COX2 level in human A549 cells infected with Influenza A virus at MOI of 2 at 100 uM after 18 hrs in presence of gamma-ATP by immunofluorescence analysis; format: cell-based; conditions: a549, 18 h
In short: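 A549 cells were pretreated with compound for 30 min, then either infected with IAV at MOI 2 for 18 h or activated with 100 µM γ-ATP for 1 h with or without compound. Cells were fixed in 3% PFA and permeabilised with 0.1% triton. COX2 was immunostained overnight with a primary antibody and detected with an Alexa 647 secondary.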

[10] = Selectivity index, ratio of CC50 for MDCK cells to IC50 for Influenza A virus (A/WSN/1933(H1N1)) infected in MDCK cells at MOI of 2 after 18 hrs; format: toxicity, cell-based; conditions: dog, read-out: Ratio CC50/IC50
Influenza A virus [11] = assay: Antiviral activity against Influenza A virus (A/Udorn/1972 (H3N2)) infected in MDCK cells at MOI of 2 assessed as decrease in viral load after 18 hrs by immunofluorescence analysis; format: functional, organism-based; in short: as §1
Influenza A virus [12] = assay: Antiviral activity against Influenza A virus (A/WSN/1933(H1N1)) infected in MDCK cells at MOI of 10^-3 assessed as decrease in viral load after 48 hrs by crystal violet staining-based plaque assay; format: functional, organism-based
In short: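 Serum-starved MDCK cells, 0.32 x 10^6 per well, were infected with A/WSN/33 at MOI 10^-3 (multi-cycle). Compound (0.1–500 µM) or vehicle was added immediately after adsorption. After 48 h, titres in clarified supernatant were read by plaque assay with crystal violet. Runs were in triplicate, repeated at least twice, and IC50 came from a dose-response fit.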

[13] = Binding affinity to Influenza A virus nucleoprotein by surface plasmon resonance analysis
[14] = Selectivity index, ratio of CC50 for MDCK cells to IC50 for Influenza A virus (A/Udorn/1972 (H3N2)) infected in MDCK cells at MOI of 2 after 18 hrs; format: toxicity, cell-based; conditions: dog, read-out: Ratio CC50/IC50
Influenza A virus [15] = assay: Antiviral activity against Influenza A virus (A/Udorn/1972 (H3N2)) infected in human A549 cells assessed as decrease in viral load after 18 hrs by immunofluorescence analysis; format: functional, organism-based; conditions: A549, 18 h; in short: as §1
[16] = Selectivity index, ratio of CC50 for human A549 cells to IC50 for Influenza A virus (A/Udorn/1972 (H3N2)) after 18 hrs; format: toxicity; conditions: read-out: Ratio CC50/IC50
Influenza A virus [17] = assay: Antiviral activity against Influenza A virus (A/Puerto Rico/8/1934(H1N1)) infected in C57BL/6J mouse assessed as increase in mouse survival at 8 mg/mouse/day, ip qd treated up to day 2 starting at 5 to 10 mins post infection measured at day 12; format: functional, organism-based
In short: (§2)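 Intranasal A/PR/8/34 challenge at 500 PFU in female C57BL/6J mice, 5–6 weeks old, under ketamine/xylazine. Dosing was i.p. once daily on days 0, 1 and 2, starting 5–10 min post-inoculation; 1 mg/mouse is 50 mg/kg and 8 mg/mouse is 400 mg/kg. There were 10 mice per group, with saline vehicle. Survival and body weight were scored daily, with 20% weight loss as the mortality endpoint.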

Influenza A virus [18] = assay: Antiviral activity against Influenza A virus (A/Puerto Rico/8/1934(H1N1)) infected in C57BL/6J mouse assessed as recovery of weight loss at 8 mg/mouse/day, ip qd […] starting at 5 to 10 mins post infection measured up to day 12; format: functional, organism-based
Influenza A virus [19] = assay: Antiviral activity against Influenza A virus (A/Puerto Rico/8/1934(H1N1)) infected in C57BL/6J mouse assessed as decrease in viral load in bronchoalveolar lavage at 8 mg/mouse/day, ip qd treated up to day 2 starting at 5 to 10 mins post infection relative to control; format: functional
In short: (§3)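 Female C57BL/6J mice, 5–6 weeks old, were anaesthetised with ketamine/xylazine (43/5 mg/kg) and inoculated intranasally with A/PR/8/34 at 500 PFU. Treatment was i.p. once daily on days 0, 1 and 2, starting 5–10 min after inoculation; 1 mg/mouse is 50 mg/kg and 8 mg/mouse is 400 mg/kg. BAL infectious titre was measured by plaque assay against saline-treated mice.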

[20] = Cytotoxicity against human A549 cells assessed as reduction in cell viability after 48 hrs by MTT assay; format: cell-based
In short: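 Cells were seeded at 3.2 x 10^5 per well and kept 1 day at 37 °C in MEM without serum. Serial compound dilutions were added and cells incubated a further 48 h. The MTT read-out was absorbance at 550 nm minus 650 nm, and CC50 was taken from a dose-response fit.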

[21] = Cytotoxicity against MDCK cells assessed as reduction in cell viability after 24 to 72 hrs by MTT assay; conditions: dog
Influenza A virus [22] = assay: Antiviral activity against Influenza A virus (A/Puerto Rico/8/1934(H1N1)) infected in C57BL/6J mouse assessed as recovery of weight loss at 1 mg/mouse/day, ip qd treated up to day 2 starting at 5 to 10 mins post infection measured up to day 12 relative to control; format: functional; in short: as §2
Influenza A virus [23] = assay: microbe, parasite or virus in culture; conditions: MDCK, 18 h
Influenza A virus [24] = assay: Inhibition of Influenza A virus nucleoprotein/polymerase acidic protein (1 to 27 residues) complex formation at 100 nM by surface plasmon resonance analysis
In short: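 Biotinylated PA(1-27) was captured on the chip at about 1500 RU, with a scrambled peptide on the same chip at similar RU. NP (12–2500 nM), alone or as NP-DNA complex, was injected with or without compound up to 50 µM. Running buffer was 20 mM Tris-HCl pH 7.4, 300 mM NaCl, 0.005% P20, at 25 °C and 30 µl/min. Regeneration used guanidinium chloride then 10 mM NaOH.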

Influenza A virus [25] = conditions: 50 uM
Influenza A virus [26] = assay: Antiviral activity against Influenza A virus (A/Puerto Rico/8/1934(H1N1)) infected in C57BL/6J mouse assessed as decrease in viral load in bronchoalveolar lavage at 1 mg/mouse/day, ip qd treated up to day 2 starting at 5 to 10 mins post infection relative to control; format: functional; in short: as §3

| Compound | inhibition (active/not active) (MDCK) | CC50 at 48 h [3] [µM] | Tm (Influenza A virus [4]) [°C] | selectivity ratio [5] | selectivity ratio at 18 h [6] | pIC50 (Influenza A virus [7]) | pIC50 (Influenza A virus [8]) | selectivity ratio at 48 h [9] | selectivity ratio at 18 h [10] | pIC50 (Influenza A virus [12]) | pKi [13] | selectivity ratio at 18 h [14] | pIC50 (Influenza A virus [15]) | selectivity ratio at 18 h [16] | other results |
| --- | --- | --- | --- | --- | --- | --- | --- | --- | --- | --- | --- | --- | --- | --- | --- |
| COc1ccc2cc(C(CC(=O)O)CC(=O)O)ccc2c1 | inactive | – | – | – | – | – | – | – | – | – | – | – | – | – | Tm (Influenza A virus [1]): 25 to 45 °C; pKi [2]: 6.10 |
| COc1ccc2cc(-c3c(C(=O)O)cc(Oc4ccc(N)cc4)cc3C(=O)O)ccc2c1 | Active | ≥ 10000 | 38 to 47 | 10 | 619 | 4.68 | – | – | – | – | – | – | – | – | – |
| COc1ccc2cc(-c3c(C(=O)[O-])ccc(Oc4ccc(N)cc4)c3C(=O)[O-])ccc2c1.[Na+].[Na+] | Active | ≥ 10000 | 48 | 10 | 17100 | 6.15 | 4.89 | 9230 | 923 | 5.89 | 7.52 | 923 | 4.77 | 706 | Activity (A549): Non-Toxic; pIC50 (Influenza A virus [11]): 4.89 |
| CCOC(=O)C1=C[C@@H](OC(CC)CC)[C@H](NC(C)=O)[C@@H](N)C1 [OSELTAMIVIR] | – | – | – | – | – | – | – | – | – | – | – | – | – | – | Activity (Influenza A virus [17]): Active; Activity (Influenza A virus [18]): inactive; fold change (FC) (Influenza A virus [19]): 260 |
| COc1ccc2cc([C@H](C)C(=O)O)ccc2c1 [NAPROXEN] | inactive | 1000 | 41 | – | – | – | 4.00 | 87 | 14 | 4.80 | 6.60 | 12 | 3.95 | 12.5 | CC50 at 48 h [20]: 1400 µM; CC50 [21]: 1400 µM; Activity (Influenza A virus [22]): 85%; pIC50 (Influenza A virus [23]): 3.92; inhibition (Influenza A virus [24]): inactive; inhibition (Influenza A virus [25]): inactive; fold change (FC) (Influenza A virus [26]): 2 |
